rCAG binder – r(CAG) repeat RNA binding; TO-PRO-1 dye displacement fluorescence; hit rate 1.3% among 370,000; inhibition, % at 3 µM;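 active means inhibition above the plate cutoff, the mean of all test compounds on that plate plus 3 SD, cut at about 35% in these data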;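 further: 0% = DMSO alone and 100% = 100 µM mitoxantrone as full dye displacement; higher means more dye released from RNA so lower well fluorescence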
Granule exo inh – lytic granule exocytosis inhibition. TALL-104 LAMP-1 surface exposure, flow cytometry; cells stimulated with thapsigargin and PMA. inhibition, % at 10 µM. hit rate 0.66% among 360,000. AID 651702;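 active means inhibition above about 55%, limit read from the data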
T cell HTS – modulates CD8 T cell binding to vesicles; 2C CD8+ T cell-vesicle binding, flow cytometry; stronger effect = lower value; response (vesicle binding), % at 7 µM; hit rate 0.068% among 330,000;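 active means response, share of CD8 T cells binding vesicles, and their 90th percentile fluorescence all below set limits, cut at about 80% in these data, passing the limit was not always enough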;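 further: values below 100% mean blocked vesicle binding to the CD8+ T cells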
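Assay system – 2C mouse CD8+ T cells · Also added – QL9-loaded Drosophila micro-vesicles · Timing – Cell–vesicle co-incubation 1.5 h at 37 °C, staining 20 min on ice · Signal – flow cytometry of vesicle-bound cells · Measure – percent CD8+ FL2 mean versus row control · Controls – Peptide-free naked vesicles (low) and QL9 vesicles with 0.7% DMSO vehicle (high)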
V-ATPase pHluor – yeast V-ATPase proton transport regulation by pHLuorin. S. cerevisiae, pHLuorin cytosolic pH fluorescence. response, % at 10 µM. hit rate 0.37% among 350,000. AID 504577; in the data active means response mostly above about 7.3%, no sharp cut-off; inactive means mostly below about 5.4%; further: actives read high
MPTP inh – blocks calcium-induced mitochondrial swelling; isolated mouse mitochondria, Ca2+ swelling absorbance, 30 min; inhibition, % at 10 µM; hit rate 1.4% among 360,000;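 active means inhibition of 50% or more, scaled per plate between neutral and stimulator controls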;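 further: 0% = DMSO wells given calcium and 100% = 1 mM EGTA wells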
Beta2AR agonist – agonists of human beta-2 adrenergic receptor inducing internalization | P07550 | response, % (concentration not given with the values) | Am2.2-beta2AR cells, FAP receptor internalization, flow cytometry | AID 504454 | hit rate 0.43% among 340,000;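 active means response above a set limit, near 3 SD of response in nonfluorescent compounds, cut at about 42% in these data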
Target sequence (P07550 whole entry, looked up): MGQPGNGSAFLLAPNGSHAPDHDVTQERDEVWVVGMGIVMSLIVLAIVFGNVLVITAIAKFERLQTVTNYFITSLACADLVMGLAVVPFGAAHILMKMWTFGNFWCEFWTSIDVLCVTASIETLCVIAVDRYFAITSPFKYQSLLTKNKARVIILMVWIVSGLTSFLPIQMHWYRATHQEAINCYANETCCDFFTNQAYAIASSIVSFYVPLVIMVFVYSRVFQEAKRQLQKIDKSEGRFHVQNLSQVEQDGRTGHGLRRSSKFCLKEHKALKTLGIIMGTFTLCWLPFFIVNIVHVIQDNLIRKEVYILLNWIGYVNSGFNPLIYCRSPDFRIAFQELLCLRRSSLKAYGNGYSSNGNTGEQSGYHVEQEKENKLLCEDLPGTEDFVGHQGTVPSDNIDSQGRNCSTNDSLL
Rh123 counter – Rhodamine 123 counter-screen of mitochondrial pore hits | AID 624504 | shares compounds with MPTP inh | hit rate 78% among 5,000 | isolated mitochondria, membrane potential, Rhodamine 123 fluorescence | inhibition, % at 10 µM; in the data active means inhibition above about 22%;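 further: 0% = DMSO vehicle and 100% = positive control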
MPTP swell DR – MPTP inhibition, dose response swelling confirmation. shares compounds with MPTP inh. isolated mitochondria swelling, absorbance. IC50, µM. hit rate 58% among 780; in the data active means IC50 below about 20 µM
MPTP counter DR – MPTP inhibitor counter-screen activity, dose response. IC50, µM. shares compounds with MPTP inh. isolated mitochondria counterscreen, fluorescence read-out. hit rate 49% among 780; in the data active means IC50 below about 80 µM
Numbers without * were called inactive; ! = not active in a repeat. The list is not random: actives were taken first. Their share in the collection is about 3.8%.

Results for COC(=O)[C@]12C[C@H](CC(=O)NCCCCc3ccccc3)C(=O)N(Cc3ccc4c(c3)OCO4)C1=C[C@H](C(C)C)O[C@@H]2C1CC1 ?
rCAG binder: 6

Results for c1ccc(-c2cn(-c3ccccc3)c3[n+]2CCS3)cc1 ?
rCAG binder: 1; Granule exo inh: -2; T cell HTS: 183; V-ATPase pHluor: 2; MPTP inh: -4; Beta2AR agonist: -10

Results for COc1cccc(NC(=O)C(C)(C)C)c1 ?
rCAG binder: 0; Granule exo inh: -4; T cell HTS: 175; V-ATPase pHluor: -2; MPTP inh: -1; Beta2AR agonist: -4

Results for Cc1cc(C)n(C(=O)/C(C#N)=N/Nc2cc(Cl)cc(Cl)c2)n1 ?
Granule exo inh: 4; T cell HTS: 199; V-ATPase pHluor: -2; MPTP inh: 103*; Beta2AR agonist: 13; Rh123 counter: 94*

What do the screens show for `O=C1NC(=O)C2(CCCc3ccc(N(CCO)CCO)cc32)N1` (configuration not stated)?
rCAG binder: 0

Results for COc1cc(C=C2C(=O)c3ccccc3C2=O)ccc1O ?
rCAG binder: 5; Granule exo inh: 6; T cell HTS: 278; V-ATPase pHluor: -2; MPTP inh: 5; Beta2AR agonist: 12

How did OCCN1CCN(c2ncnc3c2ncn3[C@H]2CN(Cc3cccs3)C[C@@H](CO)O2)CC1 do in these assays?
rCAG binder: -1; Granule exo inh: 1; MPTP inh: 57*; Rh123 counter: -3; MPTP swell DR: >100; MPTP counter DR: >80

Results for Cc1c(OCC(=O)NCc2ccccn2)ccc2c3c(c(=O)oc12)CCCC3 ?
rCAG binder: 1; Granule exo inh: -2; T cell HTS: 377; V-ATPase pHluor: 2; MPTP inh: -1; Beta2AR agonist: 1

What do the screens show for `CC(C)OC(=O)c1ccc(NC(=O)CSc2nc3ncccc3[nH]2)cc1`?
rCAG binder: 3; Granule exo inh: 1; T cell HTS: 193; V-ATPase pHluor: 1; MPTP inh: 71*; Beta2AR agonist: -6; Rh123 counter: 47*

Results for CC(C)CN1CN2Cc3cc(F)ccc3C2CS1(=O)=O (configuration not stated) ?
rCAG binder: 2

What do the screens show for `CCCC[C@H](CN[C@@H](CNC)[C@H](C)CC)NCCC12CCC(CC1)C2`?
rCAG binder: 5; Granule exo inh: 0; T cell HTS: 353; V-ATPase pHluor: -9; MPTP inh: 100*; Beta2AR agonist: 11; Rh123 counter: -17; MPTP swell DR: 6.1*; MPTP counter DR: >80

What do the screens show for `O=C(COc1ccccc1)NCC(c1ccco1)N1CCCCC1` (configuration not stated)?
rCAG binder: -6; Granule exo inh: 1; T cell HTS: 178; V-ATPase pHluor: -9; MPTP inh: -1; Beta2AR agonist: -11

Results for C[C@H]1O[C@@H](n2cc(F)c(=O)[nH]c2=O)[C@H](O)[C@@H]1O ?
rCAG binder: 0; Granule exo inh: -4; T cell HTS: 118; V-ATPase pHluor: -4; MPTP inh: -2; Beta2AR agonist: -7

Results for COc1ccc(S(=O)(=O)Nc2cc(C)c(O)cc2C(C)C)cc1 ?
rCAG binder: 5; Granule exo inh: -2; T cell HTS: inactive; V-ATPase pHluor: -4; MPTP inh: 1; Beta2AR agonist: 2

What do the screens show for `CCc1ccc(Nc2cc(=O)n(C3CCCCC3)c(=O)[nH]2)cc1`?
rCAG binder: 10; Granule exo inh: 0; T cell HTS: 240; V-ATPase pHluor: 0; MPTP inh: 63*; Beta2AR agonist: 10; Rh123 counter: 107*

What do the screens show for `Cc1ccc(CNC(=S)Nc2ccc(C)c([N+](=O)[O-])c2)cc1`?
rCAG binder: 8; Granule exo inh: -2; T cell HTS: 220; V-ATPase pHluor: -2; MPTP inh: 102*; Beta2AR agonist: -3; Rh123 counter: 98*

How did CCOC(=O)c1sc(NC(=O)c2cccc(S(=O)(=O)N(CC)CC)c2)cc1C do in these assays?
rCAG binder: 1; Granule exo inh: -1; T cell HTS: 478; V-ATPase pHluor: 0; MPTP inh: 51*; Beta2AR agonist: -3; Rh123 counter: 11; MPTP swell DR: >100; MPTP counter DR: <2.5*

How did COc1ccc(N(CC(=O)Nc2ccc(F)c(Cl)c2)S(=O)(=O)c2c(C)noc2C)cc1 do in these assays?
rCAG binder: 7; Granule exo inh: 4; T cell HTS: 232; V-ATPase pHluor: 6; MPTP inh: 69*; Beta2AR agonist: 30; Rh123 counter: 78*

Results for CCn1nccc1C(=O)Nc1cc(Cl)cc(Cl)c1 ?
rCAG binder: -1; Granule exo inh: -1; T cell HTS: 139; V-ATPase pHluor: -4; MPTP inh: 66*; Beta2AR agonist: 0; Rh123 counter: 75*

What do the screens show for `Cc1cc(C(=O)CSc2nc3ccc(Cl)cc3[nH]2)c(C)n1Cc1ccco1`?
rCAG binder: 15; Granule exo inh: -4; T cell HTS: 132; V-ATPase pHluor: -2; MPTP inh: 51*; Beta2AR agonist: 3; Rh123 counter: 53*

How did O=C(CN1C2=NCCN2c2ccccc21)C12CC3CC(CC(C3)C1)C2 do in these assays?
rCAG binder: 8; Granule exo inh: 24; T cell HTS: 253; V-ATPase pHluor: -1; MPTP inh: 70*; Beta2AR agonist: 0; Rh123 counter: -5; MPTP swell DR: inactive; MPTP counter DR: >80

How did O=C(COc1ccc([N+](=O)[O-])cc1)NNC(=O)c1cccnc1 do in these assays?
rCAG binder: 0; Granule exo inh: -4; T cell HTS: 408; V-ATPase pHluor: 7; MPTP inh: 1; Beta2AR agonist: -8

What do the screens show for `O=C(CCN1C(=O)/C(=C/c2ccc(F)cc2)SC1=S)NNC(=O)c1cccnc1`?
rCAG binder: 3; Granule exo inh: -3; T cell HTS: 170; V-ATPase pHluor: -2; MPTP inh: 38; Beta2AR agonist: -6

How did O=C(NNC(=O)c1ccncc1)Nc1ccc([N+](=O)[O-])cc1 do in these assays?
rCAG binder: 2; Granule exo inh: 1; T cell HTS: 143; V-ATPase pHluor: -3; MPTP inh: 82*; Beta2AR agonist: 6; Rh123 counter: 92*

Results for CCOC(=O)c1c(NC(=O)CSc2nc3ccccc3o2)sc(C(C)=O)c1C ?
rCAG binder: 10; Granule exo inh: 8; T cell HTS: 343; V-ATPase pHluor: 2; MPTP inh: 101*; Beta2AR agonist: -10; Rh123 counter: 75*

How did COc1cccc2[nH]c3c(N4CCc5ccccc5C4)ncnc3c12 do in these assays?
T cell HTS: 822
